# Published values gathered from unrelated publications.
# Compare with care: the assays were run in different laboratories.
# Cell line: HeLa
# Read-out: cell growth or viability
SMILES,test,setting,IC50
N#Cc1ccc(NC(=S)NN=Cc2ccccc2)cc1,,72 h,67 µg/mL
CC[C@@]1(OC(=O)CN)C(=O)OCc2c1cc1n(c2=O)Cc2cc3cc4c(cc3nc2-1)OCO4,MTT,,42 nM
COc1c2c(cc3c1OCO3)[C@]13C=C[C@H](OC)C[C@@H]1[N@](C2)C[C@H]3OC(=O)c1ccc2ccccc2c1,WST-1,48 h,> 10000 nM
[Cl-].[Cl-].[Co+2],MTT,48 h,> 150000 nM
CC[C@@]1(OC(=O)C(C)c2cccc(C(=O)c3ccccc3)c2)C(=O)OCc2c1cc1n(c2=O)Cc2cc3cc4c(cc3nc2-1)OCO4 (stereo partly shown),MTT,,270 nM
COc1c2c(cc3c1OCO3)[C@]13C=C[C@H](OC)C[C@@H]1[N@](C2)C[C@H]3OC(=O)c1ccco1,WST-1,48 h,> 10000 nM
CC[C@@]1(OC(=O)Cc2c(C)n(C(=O)c3ccc(Cl)cc3)c3ccc(OC)cc23)C(=O)OCc2c1cc1n(c2=O)Cc2cc3cc4c(cc3nc2-1)OCO4,MTT,,306 nM
C[C@]12CCC(=O)C[C@@H]1CC[C@@H]1[C@@H]2CC[C@@]2(C)[C@H]1CC[C@]2(C)O,MTT,24 h,27600 nM
CC(C)[C@]12O[C@H]1[C@@H]1O[C@]13[C@]1(O[C@H]1C[C@H]1C4=C(CC[C@@]13C)C(=O)OC4)[C@@H]2O,thymidine uptake,24 h,12 nM
O=C(Cc1ccc2ccccc2c1)N[C@H](Cc1ccccc1)C(=O)N[C@@H](Cc1ccccc1)C(=O)N[C@@H](Cc1ccc(OP(=O)(O)O)cc1)C(=O)O,MTT,48 h,> 500000 nM
CC[C@@]1(OC(=O)[C@H](C)N)C(=O)OCc2c1cc1n(c2=O)Cc2cc3cc4c(cc3nc2-1)OCO4,MTT,,103 nM
COc1cc(C(=O)c2cc3c(-c4ccccc4)c(O)ccc3o2)cc(OC)c1OC,,,31000 nM
COc1ccc(C=NNC(=S)Nc2ccc(C#N)cc2)cc1,,72 h,31 µg/mL
CC[C@H](C)[C@@H]([C@@H](CC(=O)N1CCC[C@H]1[C@H](OC)[C@@H](C)C(=O)N[C@H](C)[C@@H](O)c1ccccc1)OC)N(C)C(=O)[C@@H](NC(=O)[C@H](C(C)C)N(C)C(=O)OCc1ccc(NC(=O)[C@H](CCCNC(N)=O)NC(=O)[C@@H](NC(=O)CCCCCN2C(=O)CC(SCCC(=O)N[C@@H](Cc3cn(CCOCCNCCCCCCOc4cc(OCCCc5c(C)n[nH]c5C)cc(C(=O)O)c4)nn3)C(=O)NCCCCCC(=O)NCCCC[C@H](NC(=O)N[C@@H](CCC(=O)O)C(=O)O)C(=O)O)C2=O)C(C)C)cc1)C(C)C (stereo partly shown),MTT,,372 nM
N#Cc1ccc(NC(=S)NN)cc1,,72 h,11 µg/mL
CC[C@@]1(OC(=O)C(C)c2ccc(CC(C)C)cc2)C(=O)OCc2c1cc1n(c2=O)Cc2cc3cc4c(cc3nc2-1)OCO4 (stereo partly shown),MTT,,> 5000 nM
Nc1cc(Br)c(Br)cc1N,,72 h,20000 nM
CC[C@H](C)[C@H](N)C(=O)O[C@]1(CC)C(=O)OCc2c1cc1n(c2=O)Cc2cc3cc4c(cc3nc2-1)OCO4,MTT,,124 nM
CSc1ccc(NC(=S)NN)cc1,,72 h,18 µg/mL
